Measurements from ChEMBL document CHEMBL4261652, “Modifying aroylhydrazone prochelators for hydrolytic stability and improved cytoprotection against oxidative stress” (Bioorg Med Chem, 2018).
Active and inactive are the calls of the source. The calls are words filed in the database; no cut-off is given here.

Tests used:
ARPE-19 [1] = test: Cytoprotective activity against H2O2-induced oxidative stress in human ARPE19 cells up to 100 uM pretreated for 5 hrs followed by H2O2-stimulation and measured after 19 hrs by CellTiter-Blue assay; format: functional, cell-based
Outline: (§1)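 ARPE-19 cells grown to confluence in 1:1 DMEM/F12 with 10% FBS, 37 °C, 5% CO2; washed with MEM, pre-treated 5 h with compound, then H2O2 added to 200 μM final; viability read 19 h later by CellTiter-Blue, as percent of untreated control; triplicate runs, mean ± SD.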

[2] = Iron chelating activity of the compound assessed as recovery of calcein fluorescence from calcein-Fe3+ complex by measuring iron binding constant at 4 uM measured after 2 hrs by fluorescence assay
Outline: (§2)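 Compound at 100 μM in PBS pH 7.4, prepared fresh, either used directly or first incubated 12 h with 5 mM H2O2. Then brought to 4 μM with 2 μM Fe3+-calcein (preformed 4 h from ferric ammonium citrate and calcein) in PBS, equilibrated 2 h at 25 °C; emission read 485/535 nm, as percent of free calcein; n = 3.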

ARPE-19 [3] = test: Cytotoxicity against human ARPE19 cells up to 100 uM after 24 hrs by CellTiter-Blue assay; format: cell-based; conditions: arpe-19, 24 h
[4] = Iron chelating activity of the compound assessed as recovery of calcein fluorescence from calcein-Fe3+ complex by measuring iron binding constant at 4 uM preincubated with H2O2 for 12 hrs followed by addition to calcein-Fe3+ complex measured after 2 hrs by fluorescence assay; outline: as §2
[5] = Iron chelating activity of the compound assessed as recovery of calcein fluorescence from calcein-Fe3+ complex at 4 uM preincubated with H2O2 for 12 hrs followed by addition to calcein-Fe3+ complex measured after 2 hrs by fluorescence assay relative to control; outline: as §2
[6] = Hydrolytic stability of compound in D2O/2% DMSO-d6 solvent at 200 uM preincubated for 1 hr followed by H2O2 addition measured after 24 hrs by 1H-NMR spectroscopy; format: physicochemical; conditions: D2O/2% DMSO-d6 with H2O2 added; read-out: Stability
ARPE-19 [7] = test: Cytoprotective activity against paraquat-induced oxidative stress in human ARPE19 cells pretreated for 5 hrs followed by paraquat-stimulation and measured after 48 hrs by CellTiter-Blue assay; format: functional, cell-based
ARPE-19 [8] = test: Cytotoxicity against human ARPE19 cells up to 100 uM after 72 hrs by CellTiter-Blue assay; format: cell-based; conditions: arpe-19, 72 h
Outline: (§3)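 Confluent ARPE-19 monolayers washed three times with MEM, then exposed 72 h to compound at 5–100 μM in MEM containing up to 1% DMSO; viability by CellTiter-Blue; triplicate runs, standard deviations.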

[9] = Hydrolytic stability in pH 7.4 PBS buffer at 100 uM by UV-Vis spectrophotometric analysis; format: physicochemical; conditions: pH 7.4, 100 µM, TDE = time-dependent effect
Outline: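 UV-Vis monitoring of prochelator in PBS pH 7.4 at 1-min intervals over 30 min in 1-cm quartz cuvettes; hydrazide plus aldehyde (100 μM each) mixtures followed as reference.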

[10] = Hydrolytic stability of compound in D2O/5% DMSO-d6 solvent at 200 uM after 1 hr by 1H-NMR spectroscopy; format: physicochemical; conditions: read-out: Stability
[11] = Hydrolytic stability in PBS of pH 7.4 assessed as equilibrium constant for hydrolytic product formation after 1 hr measured at 1 min intervals over 30 mins by UV-Vis spectrophotometric analysis; format: physicochemical; conditions: buffer, pH 7.4, 1 h
Outline: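 K measured by UV-Vis on equilibrated prochelator solutions in PBS pH 7.4 at several starting concentrations. Absorbances at 263 and 321 nm, with extinction coefficients from linear calibration plots, gave equilibrium concentrations of prochelator, hydrazide and aldehyde; K = [INH][FBA]/[prochelator].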

ARPE-19 [12] = test: Cytoprotective activity against H2O2-induced oxidative stress in human ARPE19 cells at 25 uM pretreated for 5 hrs followed by H2O2-stimulation and measured after 19 hrs by CellTiter-Blue assay; format: functional, cell-based; outline: as §1
[13] = Solubility of the compound in aqueous buffer at >50 uM; format: physicochemical
ARPE-19 [14] = test: Cytotoxicity against human ARPE19 cells assessed as reduction in cell viability at 100 uM after 72 hrs by CellTiter-Blue assay; format: cell-based; conditions: arpe-19, 72 h; outline: as §3
[15] = Cytotoxicity against rat H9c2 cells after 72 hrs by neutral red uptake assay; format: cell-based; conditions: read-out: TC50
ARPE-19 [16] = test: Cytoprotective activity against paraquat-induced oxidative stress in human ARPE19 cells assessed as cell viability restoration at 100 uM after 48 hrs relative to control; format: functional
Outline: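 ARPE-19 cells were grown to confluence in 1:1 DMEM/F12 with 10% FBS at 37 °C and 5% CO2, then washed with MEM. Cells were co-incubated in MEM with 10 mM paraquat plus compound for 48 h, with no pre-incubation step. Viability was read by CellTiter-Blue and expressed as % of the untreated MEM-only control. Triplicate runs, SD.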

ARPE-19 [17] = test: Cytoprotective activity against paraquat-induced oxidative stress in human ARPE19 cells up to 100 uM pretreated for 5 hrs followed by paraquat-stimulation and measured after 48 hrs by CellTiter-Blue assay; format: functional, cell-based
ARPE-19 [18] = test: Cytoprotective activity against H2O2-induced oxidative stress in human ARPE19 cells at 25 to 50 uM pretreated for 5 hrs followed by H2O2-stimulation and measured after 19 hrs by CellTiter-Blue assay; format: functional, cell-based; outline: as §1
[19] = Hydrolytic stability in PBS of pH 7.4 at 50 uM after 1 hr by UV-Vis spectrophotometric analysis; format: physicochemical; conditions: buffer, pH 7.4, 1 h
[20] = Hydrolytic stability of compound in D2O/5% DMSO-d6 solvent at 500 uM after 1 hr by 1H-NMR spectroscopy; format: physicochemical
Outline: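 1H NMR in D2O: prochelator at 500 μM with 5% DMSO-d6, or at 200 μM with 2% DMSO-d6, equilibrated 1 h before spectra; activation by H2O2 added to 25 mM final (10 mM in the 200 μM case), reacting 12 h; aromatic peaks integrated.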

[21] = Hydrolytic stability of compound in D2O/5% DMSO-d6 solvent at 500 uM preincubated for 1 hr followed by H2O2 addition measured after 24 hrs by 1H-NMR spectroscopy; format: physicochemical; conditions: D2O/5% DMSO-d6 with H2O2 added; read-out: Stability
ARPE-19 [22] = test: Cytotoxicity against human ARPE19 cells up to 100 uM over 72 hrs by CellTiter-Blue assay; format: cell-based; conditions: arpe-19, 72 h; outline: as §3
ARPE-19 [23] = test: Cytoprotective activity against paraquat-induced oxidative stress in human ARPE19 cells assessed as cell viability at 100 uM pretreated for 5 hrs followed by paraquat-stimulation and measured after 48 hrs by CellTiter-Blue assay; format: functional; conditions: read-out: Activity

Activity [2]	Activity [5]	SMILES	Activity (ARPE-19 [3])	also measured
inactive		CNC(=S)N/N=C/c1ccccc1O	Non-Toxic	Activity (ARPE-19 [1]): inactive
inactive	inactive	CNC(=S)N/N=C/c1ccccc1B1OC(C)(C)C(C)(C)O1	Non-Toxic	Activity (ARPE-19 [1]): inactive
inactive	75%	CC1(C)OB(c2cc3c(cc2/C=N/NC(=O)c2ccncc2)OCO3)OC1(C)C	Non-Toxic	remaining at 24 h, 200 µM [6]: 45%; Activity (ARPE-19 [7]): Dose-dependent effect; Activity (ARPE-19 [8]): Non-Toxic; Stability [9]: Tde; remaining at 1 h, 200 µM [10]: 80%; K [11]: 8 ×10⁻⁶ M; Activity (ARPE-19 [12]): Active
inactive	inactive	COc1ccc(/C=N/NC(=O)c2cccnc2)c(B2OC(C)(C)C(C)(C)O2)c1	Non-Toxic	
inactive	50%	CC1(C)OB(c2ccccc2/C=N/NC(=O)c2ccncc2)OC1(C)C	Non-Toxic	Activity (ARPE-19 [17]): inactive; Activity (ARPE-19 [8]): Non-Toxic; Activity (ARPE-19 [18]): Active; K [11]: 1.5 ×10⁻⁵ M
inactive	inactive	CC1(C)OB(c2ccccc2/C=N/NC(=S)Nc2ccccc2)OC1(C)C	Non-Toxic	Activity (ARPE-19 [17]): inactive; Activity (ARPE-19 [18]): Active

The next lines start with the molecule.

SMILES	Activity [2]	Activity [5]	Activity (ARPE-19 [3])	also measured
O=C(N/N=C/c1ccccc1O)c1ccncc1 [SALINAZID]	> 90%		Non-Toxic	log(activity) [4]: -23
COc1ccc(O)c(/C=N/NC(=O)c2ccncc2)c1	> 90%		Non-Toxic	
COc1ccc(/C=N/NC(=O)c2ccncc2)c(O)c1				solubility [13]: Insoluble
C/C(=N\NC(=O)c1ccncc1)c1ccccc1OCc1ccc(B2OC(C)(C)C(C)(C)O2)cc1				Activity (ARPE-19 [14]): 25%; Activity (ARPE-19 [7]): Dose-dependent effect; CC50 at 72 h [15]: 37.1 µM; Activity (ARPE-19 [16]): 40%
COc1ccc(/C=N/NC(=O)c2cccnc2)c(O)c1	> 90%		Non-Toxic	
Oc1ccccc1/C=N/NC(=S)Nc1ccccc1	inactive		Non-Toxic	
O=C(N/N=C/c1ccc(Cl)cc1B(O)O)c1ccncc1	inactive	inactive	Non-Toxic	
COc1ccc(/C=N/NC(=O)c2ccncc2)cc1B1OC(C)(C)C(C)(C)O1	inactive	inactive	Non-Toxic	Activity (ARPE-19 [1]): inactive; Activity (ARPE-19 [17]): inactive; Stability [19]: Stable; Stability ([20]; 1 h, 500 µM): Stable
COc1ccc(B2OC(C)(C)C(C)(C)O2)c(/C=N/NC(=O)c2ccncc2)c1	inactive	60%	Non-Toxic	Activity (ARPE-19 [14]): 20%; remaining at 24 h, 500 µM [21]: 67%; Stability [9]: Tde; Activity (ARPE-19 [22]): Toxic; viability at 100 µM (ARPE-19 [23]): 30%; remaining at 1 h, 500 µM ([20]; D2O/5% DMSO-d6, read-out: Stability): 85%; K [11]: 1.1 ×10⁻⁵ M; Activity (ARPE-19 [12]): Active
